From PubChem BioAssay
KLK5 inh = blocks human kallikrein 5 protease activity | inhibition, % at 5 µM | 210,000 compounds, 0.59% hits | Q9Y337 | AID 873 | recombinant hK5, fluorogenic AMC substrate cleavage;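 active = inhibition of 40% or more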;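 also: 0% = enzyme controls without compound and 100% = no-enzyme blanks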
Furin inhibitor = blocks human furin protease activity; P09958; purified furin, fluorogenic substrate cleavage; inhibition, % at 20 µM or 30 µM; 220,000 compounds, 0.061% hits; in the data active = inhibition above about 25%
thrombin 1536 = blocks human thrombin protease activity; alpha-thrombin, Boc-VPR-AMC fluorogenic substrate cleavage; inhibition, % at 5 µM; 220,000 compounds, 0.26% hits; AID 1046;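 active = inhibition at or above 40%; inactive = inhibition below 40%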;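 also: 0% = enzyme with no compound and 100% = wells without enzyme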
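System – human alpha-thrombin · Medium – pH 7.5 Tris (50 mM) with NaCl 150 mM, Tween 20 0.05% · Compound – single-point dosing at 5 µM, 0.2% DMSO · Incubation – enzyme reaction carried out at room temperature · Technique – fluorescence of released AMC, ex 355 nm, em 460 nm · Read-out basis – % inhibition of thrombin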
FXIIa inh 1536 = inhibitors of human coagulation factor XIIa; 220,000 compounds, 0.3% hits; inhibition, % at 5 µM; AID 800; P00748; purified FXIIa, Boc-QGR-AMC fluorogenic substrate, 2 h; in the data active = inhibition above about 40%;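 also: 0% = enzyme with no compound and 100% = blank without enzyme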
FXIa inh = factor XIa (human) inhibition; 220,000 compounds, 0.14% hits; P03951; inhibition, % at 5 µM; AID 798; purified FXIa, Boc-Glu-Ala-Arg-AMC fluorogenic substrate;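 active = inhibition of at least 40%; inactive = inhibition below 40%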;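 also: fluorescence of freed AMC excited at 355 nm; 0% = enzyme without compound and 100% = no enzyme blank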
Target sequence (P03951 19-387 limits assumed): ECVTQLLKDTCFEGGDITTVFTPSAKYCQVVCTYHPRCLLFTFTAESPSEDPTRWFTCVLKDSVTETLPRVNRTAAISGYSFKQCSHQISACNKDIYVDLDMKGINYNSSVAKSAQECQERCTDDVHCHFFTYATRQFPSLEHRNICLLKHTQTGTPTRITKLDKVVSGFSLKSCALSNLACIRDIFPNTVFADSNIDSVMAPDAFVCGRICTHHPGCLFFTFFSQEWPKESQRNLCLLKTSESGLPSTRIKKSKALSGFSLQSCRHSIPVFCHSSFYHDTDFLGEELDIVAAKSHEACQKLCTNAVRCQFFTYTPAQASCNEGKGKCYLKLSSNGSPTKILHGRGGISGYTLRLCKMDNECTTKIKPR
Target sequence (P03951 388-625 limits assumed): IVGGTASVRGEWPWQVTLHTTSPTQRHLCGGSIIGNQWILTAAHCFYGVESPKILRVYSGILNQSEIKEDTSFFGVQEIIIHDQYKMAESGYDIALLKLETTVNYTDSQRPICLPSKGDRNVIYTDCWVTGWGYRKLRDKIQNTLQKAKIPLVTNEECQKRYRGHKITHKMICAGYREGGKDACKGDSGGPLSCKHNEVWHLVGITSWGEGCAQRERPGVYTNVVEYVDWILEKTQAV
* = called active by the depositor. Sampled rows, rich in hits. Any-hit rate of the full collection: about 1.1%.

How did O=C1CS/C(=N/N=C/c2ccccc2)N1Cc1ccco1 do in these assays?
KLK5 inh: 2.1; Furin inhibitor: -22.0; thrombin 1536: 1.4; FXIIa inh 1536: 6.1; FXIa inh: 12.6

What do the screens show for `COC(=O)Cc1ccc(NC(=S)NCc2ccc(F)cc2)cc1`?
KLK5 inh: 9.0; Furin inhibitor: -8.3; thrombin 1536: -11.1; FXIIa inh 1536: -1.4; FXIa inh: 0.0

How did CCn1c(SCC(=O)NNC(=O)c2ccc(OC)cc2)nnc1-c1cccnc1 do in these assays?
KLK5 inh: -2.6; Furin inhibitor: -9.5; thrombin 1536: -4.2; FXIIa inh 1536: 4.6; FXIa inh: -4.7

How did O=C(CC(c1ccc(F)cc1)c1ccco1)N1CCCC1 (stereo not drawn) do in these assays?
KLK5 inh: 2.8; Furin inhibitor: -11.5; thrombin 1536: -2.5; FXIIa inh 1536: 9.6; FXIa inh: 1.5

Results for CCCOC(=O)c1ccc(Oc2cn[nH]c2-c2ccc(O)cc2O)cc1 ?
KLK5 inh: -8.6; Furin inhibitor: -13.8; thrombin 1536: 6.1; FXIIa inh 1536: 3.4; FXIa inh: 4.3

What do the screens show for `NC(=O)/C(=N\OC(=O)c1ccco1)c1nc(-c2ccc(Br)cc2)cs1`?
KLK5 inh: -103.2; Furin inhibitor: -9.9; thrombin 1536: 77.6*; FXIIa inh 1536: 40.6*; FXIa inh: 5.4

How did Cc1nonc1OC(C)CNCCNc1ccc([N+](=O)[O-])cc1 (stereo not drawn) do in these assays?
KLK5 inh: 8.3; Furin inhibitor: 1.2; thrombin 1536: 2.2; FXIIa inh 1536: 43.4*; FXIa inh: -9.7

Results for CC(=O)OC1C(N2CCCCC2)c2c(ccc(/C=C/C(=O)N3CCCCC3)c2O)OC1(C)C (stereo not drawn) ?
KLK5 inh: -1.2; Furin inhibitor: -8.9; thrombin 1536: -13.9; FXIIa inh 1536: 2.2; FXIa inh: -3.3

What do the screens show for `COc1ccccc1C(=O)Nn1cnc2ccccc2c1=O`?
KLK5 inh: -9.8; Furin inhibitor: -21.1; thrombin 1536: 0.7; FXIIa inh 1536: 11.7; FXIa inh: 4.5

Results for N#C/C(=N\Nc1ccc(Cl)cc1)C(N)=S ?
KLK5 inh: -4.0; Furin inhibitor: -2.3; thrombin 1536: -9.2; FXIIa inh 1536: 4.2; FXIa inh: -1.1

How did O=C1CN(Cc2ccccc2)C(=NCc2ccco2)S1 do in these assays?
KLK5 inh: 32.9; Furin inhibitor: -7.1; thrombin 1536: 12.7; FXIIa inh 1536: 44.0*; FXIa inh: 5.7

What do the screens show for `CS(=O)(=O)c1ccc(-c2nn[nH]n2)cc1`?
KLK5 inh: -7.7; Furin inhibitor: -11.0; thrombin 1536: -5.5; FXIIa inh 1536: 0.5; FXIa inh: -3.9

Results for CCN(CC)C(=O)c1ccc(NS(=O)(=O)c2ccccc2)cc1 ?
KLK5 inh: -23.4; Furin inhibitor: 4.1; thrombin 1536: 3.3; FXIIa inh 1536: 8.9; FXIa inh: 2.8

How did Cc1cccc(C)c1OCC(O)CN (stereo not drawn) do in these assays?
KLK5 inh: 52.1*; Furin inhibitor: -16.4; thrombin 1536: 19.2; FXIIa inh 1536: 6.3; FXIa inh: 11.1

Results for Clc1cccc(Cl)c1Cn1cnc2c(NCc3ccco3)ncnc21 ?
KLK5 inh: 61.2*; Furin inhibitor: -18.4; thrombin 1536: 14.2; FXIIa inh 1536: -6.1; FXIa inh: 2.7

Results for COc1ccc(CN(C)C(=S)Nc2ccc(Cl)cc2)cc1 ?
KLK5 inh: 30.0; Furin inhibitor: -15.3; thrombin 1536: -0.6; FXIIa inh 1536: 42.4*; FXIa inh: 27.2

Results for Cc1ccnc(NC(=O)CCCOc2ccc(Cl)cc2C)c1 ?
KLK5 inh: 41.3*; Furin inhibitor: -11.3; thrombin 1536: 6.0; FXIIa inh 1536: 26.8; FXIa inh: 34.7

How did CCNC(=O)n1cc(-n2cncn2)c(-c2ccc(Cl)cc2)n1 do in these assays?
KLK5 inh: 3.4; Furin inhibitor: -17.9; thrombin 1536: 1.9; FXIIa inh 1536: 6.8; FXIa inh: 0.5

How did CCOC(=O)C(=O)N(Nc1ccc(C)cc1)c1ccc(C)cc1 do in these assays?
KLK5 inh: 33.6; Furin inhibitor: 5.0; thrombin 1536: 10.5; FXIIa inh 1536: 24.3; FXIa inh: 50.0*

Results for Cc1ccc(CSc2nnc(-c3ccncc3)n2CC2CCCO2)cc1 (stereo not drawn) ?
KLK5 inh: 80.8*; Furin inhibitor: -4.4; thrombin 1536: 18.9; FXIIa inh 1536: 25.9; FXIa inh: 8.5

What do the screens show for `CCOc1ncccc1C(=O)OCC(=O)Nc1ccc(C(N)=O)cc1`?
KLK5 inh: 41.5*; Furin inhibitor: -7.1; thrombin 1536: 3.5; FXIIa inh 1536: 44.8*; FXIa inh: 14.2

Results for C/C(=N\NC(=S)NC1CCCCC1)c1cccc(Br)c1 ?
KLK5 inh: 21.0; Furin inhibitor: -12.1; thrombin 1536: 51.4*; FXIIa inh 1536: -5.7; FXIa inh: -7.8

How did COc1cccc(CNc2ccc3c(c2)ncn3C(C)C)c1OC do in these assays?
KLK5 inh: 58.0*; Furin inhibitor: -17.7; thrombin 1536: 30.0; FXIIa inh 1536: 36.7; FXIa inh: 6.6

How did COc1cccc(C(=O)N(c2ccc(C)cc2)C2C=CS(=O)(=O)C2)c1 (stereo not drawn) do in these assays?
KLK5 inh: 2.1; Furin inhibitor: -19.8; thrombin 1536: 14.4; FXIIa inh 1536: 10.8; FXIa inh: -1.7

What do the screens show for `CCn1nc([N+](=O)[O-])c2c(-c3nc4ccccc4o3)c(N)n(CCCOC)c2c1=O`?
KLK5 inh: 3.0; Furin inhibitor: -30.6; thrombin 1536: -6.6; FXIIa inh 1536: 5.3; FXIa inh: -1.0

Results for O=C(NCc1cccnc1)NC1CC(=O)N(c2ccc3c(c2)OCCO3)C1 (stereo not drawn) ?
KLK5 inh: -4.5; Furin inhibitor: -30.5; thrombin 1536: -9.6; FXIIa inh 1536: -4.5; FXIa inh: -0.7

Results for Clc1ccc(Oc2nc3c(Cl)cccc3s2)cc1Cl ?
KLK5 inh: -0.8; Furin inhibitor: -18.0; thrombin 1536: -3.5; FXIIa inh 1536: 3.4; FXIa inh: -1.4

Results for COc1ccc(CC(=O)N2CCC(Nc3nc4ccccc4n3Cc3ccc(F)cc3)CC2)cc1 ?
KLK5 inh: 59.9*; Furin inhibitor: -24.1; thrombin 1536: 19.0; FXIIa inh 1536: 24.2; FXIa inh: 6.8

What do the screens show for `Cc1cc(C)nc(SCCS(=O)(=O)Cc2ccc(Cl)cc2)n1`?
KLK5 inh: -12.3; Furin inhibitor: -15.4; thrombin 1536: -0.7; FXIIa inh 1536: 9.2; FXIa inh: -1.0

How did COc1ccc(OCc2nnc(SCC(=O)N(C)Cc3ccccc3)n2N)cc1 do in these assays?
KLK5 inh: -1.4; Furin inhibitor: -19.4; thrombin 1536: 0.7; FXIIa inh 1536: 4.5; FXIa inh: -2.2

How did O=C(O)c1ccc(N/C(=N\S(=O)(=O)c2ccc(Cl)cc2)c2ccccc2)cc1 do in these assays?
KLK5 inh: 19.5; Furin inhibitor: -1.7; thrombin 1536: 15.5; FXIIa inh 1536: 63.5*; FXIa inh: 44.0*

Results for Cn1nc(C(F)(F)F)c(-c2ccccc2)c1NC(=O)CSCC(=O)O ?
KLK5 inh: -3.2; Furin inhibitor: -16.0; thrombin 1536: -3.1; FXIIa inh 1536: 6.5; FXIa inh: 2.3

How did C=CCSc1nnc(-c2cc3c(-c4ccccc4)nn(C)c3s2)n1C do in these assays?
KLK5 inh: 52.2*; Furin inhibitor: -7.6; thrombin 1536: 16.1; FXIIa inh 1536: 17.9; FXIa inh: 5.0
